One assay has as its system Saccharomyces cerevisiae. Put plainly: Inhibition of Saccharomyces cerevisiae alpha-glucosidase at 200 uM using p-nitrophenyl-glycoside as substrate incubated for 20 mins followed by substrate addition measured immediately relative to control. The method in brief: (§1)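 Yeast α-glucosidase from S. cerevisiae, from an enzyme stock of 2.0 units/mL, in 0.01 M potassium phosphate buffer at pH 7.0. Sample in DMSO was preincubated with enzyme for 20 min at 37 °C. p-Nitrophenyl glycoside (3 mg/mL stock) was then added and A410 read immediately at 37 °C. Inhibition % = (B−S)/B×100, with B as the DMSO blank. Screened at 200 μM; compounds above 45% inhibition went on to IC50. Triplicates.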

Assay [1] is described as follows: Inhibition of Saccharomyces cerevisiae alpha-glucosidase using p-nitrophenyl-glycoside as substrate incubated for 20 mins followed by substrate addition measured immediately. The essentials: as §1
Assay [2] has as its target T1, Phosphotyrosine protein phosphatase (Mycobacterium tuberculosis, UniProt A0A045ISB3).
T1 sequence (A0A045ISB3 whole entry): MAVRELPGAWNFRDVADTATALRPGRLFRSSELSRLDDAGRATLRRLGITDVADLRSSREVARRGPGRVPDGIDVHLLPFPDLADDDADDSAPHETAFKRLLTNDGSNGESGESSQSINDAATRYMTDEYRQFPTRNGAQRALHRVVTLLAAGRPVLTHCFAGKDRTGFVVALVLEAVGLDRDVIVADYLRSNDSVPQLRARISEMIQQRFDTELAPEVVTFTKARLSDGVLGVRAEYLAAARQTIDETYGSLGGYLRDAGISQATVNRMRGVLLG
In words: Inhibition of Mycobacterium tuberculosis H37Ra PTPB expressed in Escherichia coli BL21 (DE3) using p-nitrophenyl phosphate as substrate preincubated for 10 mins followed by substrate addition measured for 5 mins by spectrophotometric analysis. The method in brief: (§2)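 Triplicate wells; reaction buffer 50 mM Tris/100 mM NaCl, pH 7.0; p-nitrophenyl phosphate as substrate; oleanolic acid as positive control. Full details on enzyme overexpression, purification and assay are given in an earlier report.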

Another assay has as its system A549. In words: Cytotoxicity against human A549 cells by MTT assay. It is filed as functional, cell-based. The method in brief: (§3)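 MTT read-out in human cell lines A549, HepG2, HeLa, MCF-7 and HEK293T. Compounds were tested at 100 μM. Other details follow a prior report.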
Another assay concerns HepG2. In words: Cytotoxicity against human HepG2 cells by MTT assay. The assay is classed as functional, cell-based. The essentials:
as §3

A further assay has as its system HeLa. Put plainly: Cytotoxicity against human HeLa cells by MTT assay. The assay is classed as functional, cell-based. The essentials:
as §3

Another assay concerns MCF7. Put plainly: Cytotoxicity against human MCF7 cells by MTT assay. It is filed as functional, cell-based. The essentials: as §3
A further assay deals with HEK-293T. In words: Cytotoxicity against human HEK293T cells by MTT assay. It is filed as functional, cell-based. The method in brief: as §3
Assay [3] has as its target T2, Phosphotyrosine protein phosphatase (Mycobacterium tuberculosis) (UniProt A0A045ISB3).
T2 sequence (whole entry): T1 sequence (A0A045ISB3 whole entry)
Put plainly: Inhibition of Mycobacterium tuberculosis H37Ra PTPB expressed in Escherichia coli BL21 (DE3) at 50 uM using p-nitrophenyl phosphate as substrate preincubated for 10 mins followed by substrate addition measured for 5 mins by spectrophotometric analysis. The method in brief:
as §2

Each structure is given as a SMILES string. Activity calls are given as the source filed them. The calls are words filed in the database; no cut-off is given here.

In the assay with Saccharomyces cerevisiae, `C[C@H](O)Cc1cc2c(O)c(O)cc(O)c2c(=O)o1` returned an inhibition of 91%. The values for the concentration for half-maximal inhibition (IC50) in assay [1] and in assay [2] were 40.5 µM and 20.7 µM, respectively. The outcome with A549, with HepG2, in the assay on HeLa, with MCF7 and in the assay with HEK-293T was inactive.

`COC(=O)[C@@H]1[C@H](C(=O)OC)[C@@H](c2cc3cc(OC)cc(O)c3c(=O)o2)[C@H]1c1cc2cc(OC)cc(O)c2c(=O)o1` gave an inhibition in the assay with Saccharomyces cerevisiae of 18%. In [3], the inhibition entry was “inactive”. Further, the outcome in the assay with A549, in the assay with HepG2, in the assay on HeLa, in the assay on MCF7 and in the assay with HEK-293T was inactive.

In the assay with Saccharomyces cerevisiae, `COc1cc(O)c2c(=O)oc(C[C@@H](O)C(Cl)Cl)cc2c1O` yielded an inhibition of 91%. Also, in [1], half-maximal inhibition (IC50) was put at 45.1 µM. In addition, in assay [3], the inhibition result was “inactive”. Moreover, the outcome with A549, in the assay on HepG2, in the assay with HeLa, in the assay on MCF7 and in the assay on HEK-293T was inactive.

With `COc1cc(O)c2c(=O)oc(C[C@@H](O)CO)cc2c1O`, the inhibition in the assay on Saccharomyces cerevisiae came out at 83%. The compound further had an IC50 in [1] of 78.1 µM. Besides, in [3], the inhibition result was “inactive”. In addition, the result in the assay on A549, with HepG2, in the assay with HeLa, in the assay on MCF7 and with HEK-293T was inactive.

As for `C[C@H]1O[C@H](O[C@H]2[C@H](O)[C@@H](O)[C@@H](O[C@H]3[C@H](O)[C@@H](O)C(O)O[C@@H]3CO)O[C@@H]2CO)[C@H](O)[C@@H](O)[C@@H]1N[C@H]1C=C(CO)[C@@H](O)[C@H](O)[C@H]1O` (stereo partly specified) [ACARBOSE], the inhibition with Saccharomyces cerevisiae worked out at 19%. Further, the IC50 in assay [1] came out at 478 µM.

The compound `COc1cc(O)c2c(=O)oc(C[C@@H](O)C(Cl)Cl)cc2c1` returned an inhibition in the assay with Saccharomyces cerevisiae of 69%. The concentration for half-maximal inhibition (IC50) in [1] stood at 102 µM. The inhibition result in assay [3] is “inactive”. Also, the outcome with A549, in the assay on HepG2, in the assay on HeLa, in the assay with MCF7 and in the assay with HEK-293T was inactive.

`COc1cc(O)c2c(=O)oc(C[C@@H]3O[C@@H]3C(C)=O)cc2c1`: the inhibition in the assay with Saccharomyces cerevisiae is 95%. Further, the IC50 in assay [1] was found to be 38.1 µM. Besides, in assay [3], the inhibition entry was “inactive”. The result in the assay with A549, in the assay on HepG2, with HeLa, in the assay on MCF7 and with HEK-293T was inactive.

In the assay with Saccharomyces cerevisiae, `COc1cc(O)c2c(=O)oc(C[C@@H](Cl)CO)cc2c1` registered an inhibition of 58%. Further, in assay [1], half-maximal inhibition (IC50) required 158 µM. The inhibition entry in assay [3] was “inactive”. In addition, the result in the assay on A549, in the assay with HepG2, in the assay with HeLa, in the assay on MCF7 and with HEK-293T was inactive.

In the case of `CC1(C)CC[C@]2(C(=O)O)CC[C@]3(C)C(=CC[C@@H]4[C@@]5(C)CC[C@H](O)C(C)(C)[C@@H]5CC[C@]43C)[C@@H]2C1` [OLEANOLIC_ACID], in [2], it took 22.1 µM to reach half-maximal inhibition (IC50).

In the case of `COc1cc(O)c2c(=O)oc(C[C@@H](O)CC(C)=O)cc2c1`, the inhibition with Saccharomyces cerevisiae was determined as 38%. Also, in assay [3], the inhibition entry is “inactive”. Besides, the result with A549, with HepG2, with HeLa, in the assay with MCF7 and in the assay on HEK-293T was inactive.

Take `COc1cc(O)c2c(=O)oc(C[C@H](C)O)cc2c1`: the inhibition in the assay with Saccharomyces cerevisiae is 33%. In addition, in [3], the inhibition entry is “inactive”. The outcome in the assay on A549, in the assay with HepG2, in the assay on HeLa, in the assay with MCF7 and in the assay with HEK-293T was inactive.

`COC(=O)[C@@H]1[C@H](C(=O)OC)[C@H](c2cc3cc(OC)cc(O)c3c(=O)o2)[C@@H]1c1cc2cc(OC)cc(O)c2c(=O)o1` had an inhibition in the assay on Saccharomyces cerevisiae of 23%. Also, the inhibition result in assay [3] is “inactive”. In addition, the result in the assay with A549, in the assay on HepG2, with HeLa, in the assay with MCF7 and in the assay with HEK-293T was inactive.

In the assay on Saccharomyces cerevisiae, `COc1cc(O)c2c(=O)oc(C[C@@H](O)CO)cc2c1` showed an inhibition of 43%. In addition, in assay [3], the inhibition entry is “inactive”. The result in the assay with A549, in the assay on HepG2, in the assay with HeLa, in the assay on MCF7 and in the assay with HEK-293T was inactive.

`COc1cc(O)c2c(=O)oc(C[C@@H](O)CCl)cc2c1`: the inhibition with Saccharomyces cerevisiae is 41%. The inhibition entry in [3] is “inactive”. For the same compound, the result in the assay on A549, with HepG2, in the assay with HeLa, in the assay with MCF7 and with HEK-293T was inactive.

`COc1cc(O)c2c(=O)oc(C[C@@H](Cl)CO)cc2c1O` registered an inhibition with Saccharomyces cerevisiae of 66%. This compound also displayed a half-maximal inhibitory concentration (IC50) in assay [1] of 110 µM. Also, the inhibition entry in assay [3] was “inactive”. Also, the result in the assay on A549, in the assay on HepG2, in the assay on HeLa, in the assay with MCF7 and with HEK-293T was inactive.

Source of the values: ChEMBL document CHEMBL4145587, “Peniisocoumarins A-J: Isocoumarins from Penicillium commune QQF-3, an Endophytic Fungus of the Mangrove Plant Kandelia candel” (J Nat Prod, 2018).
